The text below walks through data of ChEMBL document CHEMBL1221219, “Selective blockade of 2-arachidonoylglycerol hydrolysis produces cannabinoid behavioral effects” (Nat Chem Biol, 2009).

Molecules are shown by their SMILES. Active and inactive are the calls of the source. The calls are words filed in the database; no cut-off is given here.

The subject of experiment [1] is Mus musculus. Briefly: Inhibition of CTHA in C57B1/6J mouse brain membrane at 16 mg/kg, ip after 4 hrs by competitive activity-based protein profiling-MudPIT method. It counts as functional, organism-based. Details: dose 16 mg/kg. In outline: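 Mice were dosed 16 mg kg^-1 i.p. or vehicle and killed at 4 h. Brain membrane proteomes were labelled with FP-biotin, avidin-enriched, trypsin-digested on bead, analysed by multidimensional LC-MS and identified by SEQUEST.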

The target of experiment [2] is T1, Diacylglycerol lipase-beta (Homo sapiens) (UniProt Q8NCG7).
T1 sequence (whole entry): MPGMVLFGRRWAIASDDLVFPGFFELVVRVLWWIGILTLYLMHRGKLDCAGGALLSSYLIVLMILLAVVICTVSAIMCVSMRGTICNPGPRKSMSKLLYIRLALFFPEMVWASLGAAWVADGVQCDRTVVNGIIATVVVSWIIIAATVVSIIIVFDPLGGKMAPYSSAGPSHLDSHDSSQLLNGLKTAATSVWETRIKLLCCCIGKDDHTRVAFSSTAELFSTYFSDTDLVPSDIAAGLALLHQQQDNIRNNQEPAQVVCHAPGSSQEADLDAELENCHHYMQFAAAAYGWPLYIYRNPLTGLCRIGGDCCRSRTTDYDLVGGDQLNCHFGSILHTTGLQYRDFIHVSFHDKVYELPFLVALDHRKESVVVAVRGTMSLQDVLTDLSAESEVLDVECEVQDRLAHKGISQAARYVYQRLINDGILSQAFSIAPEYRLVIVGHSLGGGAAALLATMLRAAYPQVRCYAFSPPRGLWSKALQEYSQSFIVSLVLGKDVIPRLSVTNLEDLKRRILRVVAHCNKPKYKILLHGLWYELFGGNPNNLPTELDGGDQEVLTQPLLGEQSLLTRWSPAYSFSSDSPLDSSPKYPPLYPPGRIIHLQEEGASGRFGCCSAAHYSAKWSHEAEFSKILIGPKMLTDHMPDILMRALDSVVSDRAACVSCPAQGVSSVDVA
In words: Inhibition of recombinant DAGLbeta expressed in HEK293 cells assessed as hydrolysis of 1-stearoyl-2-arachidonoyl-glycerol to 2-AG at 10 uM after 30 mins by LC-MS method. The format is cell-based.

The subject of experiment [3] is Mus musculus. In words: Inhibition of FAS in C57B1/6J mouse brain membrane at 16 mg/kg, ip after 4 hrs by competitive activity-based protein profiling-MudPIT method. It counts as functional, organism-based. The arrangement: dose 16 mg/kg. In outline: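 After i.p. dosing in 4:1 PEG300:Tween80, male C57Bl/6J mice were killed at 4 h. Brain membrane proteomes from treated and vehicle mice were labelled with FP-biotin. Labelled proteins were enriched on avidin, digested on-bead with trypsin and analysed by multidimensional LC-MS. Proteins were identified by SEQUEST, and dosed samples were compared with vehicle.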

In experiment [4] the test system is Mus musculus. In words: Change in oleic acid in intraperitoneally dosed C57B1/6J mouse brain by LC-MS. The format is functional, organism-based. Summed up: (§1)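 Male C57Bl/6J mice given 4, 8, 16 or 40 mg kg^-1 i.p. in 4:1 PEG300:Tween80 at 4 μl g^-1, or vehicle, and killed after 4 h. Whole-brain lipids were quantified by LC-MS.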
Experiment [5] relates to Mus musculus. In words: Inhibition of FAAH in C57B1/6J mouse brain membrane at 16 mg/kg, ip after 4 hrs by competitive activity-based protein profiling method relative to control. Details: scale not given: the % may be the effect or the level left. It counts as functional. The settings on record: route intraperitoneal. In outline: (§2)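 Male C57Bl/6J mice (6-8 weeks, 20-26 g) given inhibitor i.p. in 4:1 v/v PEG300:Tween80 at 4 ul g^-1 (4-40 mg kg^-1); vehicle controls. Brain membrane proteomes (1 mg ml^-1 in PBS) labelled with FP-rhodamine (2 μM) for 30 min at room temperature. Readout by SDS-PAGE and in-gel fluorescence scanning, compared with vehicle.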

Experiment [6] has as its system Mus musculus. Briefly: Inhibition of MAGL in C57B1/6J mouse brain membrane at 16 mg/kg, ip after 0.5 hrs by competitive activity-based protein profiling method. It counts as functional, organism-based. The arrangement: dose 16 mg/kg. Summed up:
as §2

The test system of experiment [7] is Mus musculus. Briefly: Induction of hypomotility in C57B1/6J mouse at 16 mg/kg, ip. It counts as functional, organism-based. The arrangement: dose 16 mg/kg. In outline: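 Male C57Bl/6J mice, 6-8 weeks, 20-26 g, given 16 mg kg^-1 i.p. in 4:1 v/v PEG300:Tween80 at 4 μl g^-1; vehicle controls received PEG300:Tween80 alone. Cannabinoid effects were scored in the tetrad test.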

In experiment [8] the target is Cannabinoid receptor 1 (Homo sapiens) (UniProt P21554). In words: Displacement of [3H]rimonabant from CB1 in cerebellar membrane after 90 mins by liquid scintillation. The format is cell membranes. The settings on record: Cerebellum. (Loss of bound radioactivity is the signal in a displacement assay; it reports binding, not function.)
Chain of Cannabinoid receptor 1 (Homo sapiens) (P21554 whole entry): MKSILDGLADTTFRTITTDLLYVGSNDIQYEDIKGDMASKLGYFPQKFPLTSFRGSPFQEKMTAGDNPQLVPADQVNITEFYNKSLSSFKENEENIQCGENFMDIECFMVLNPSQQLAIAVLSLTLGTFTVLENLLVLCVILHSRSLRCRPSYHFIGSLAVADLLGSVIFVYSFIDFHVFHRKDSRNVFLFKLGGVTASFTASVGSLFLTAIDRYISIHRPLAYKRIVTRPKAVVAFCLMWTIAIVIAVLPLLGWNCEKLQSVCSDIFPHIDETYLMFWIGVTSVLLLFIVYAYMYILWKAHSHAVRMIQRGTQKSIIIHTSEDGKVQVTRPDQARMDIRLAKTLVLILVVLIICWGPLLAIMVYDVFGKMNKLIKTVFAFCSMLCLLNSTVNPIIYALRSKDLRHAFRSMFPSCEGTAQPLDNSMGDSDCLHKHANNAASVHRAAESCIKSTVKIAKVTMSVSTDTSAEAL
In experiment [9] the test system is Mus musculus. Briefly: Change in monopalmitoylglycerol levels in intraperitoneally dosed C57B1/6J mouse brain by LC-MS. It counts as functional, organism-based. Summed up:
as §1

Experiment [10] concerns the target T2, Diacylglycerol lipase-alpha (Homo sapiens) (UniProt Q9Y4D2).
T2 sequence (whole entry): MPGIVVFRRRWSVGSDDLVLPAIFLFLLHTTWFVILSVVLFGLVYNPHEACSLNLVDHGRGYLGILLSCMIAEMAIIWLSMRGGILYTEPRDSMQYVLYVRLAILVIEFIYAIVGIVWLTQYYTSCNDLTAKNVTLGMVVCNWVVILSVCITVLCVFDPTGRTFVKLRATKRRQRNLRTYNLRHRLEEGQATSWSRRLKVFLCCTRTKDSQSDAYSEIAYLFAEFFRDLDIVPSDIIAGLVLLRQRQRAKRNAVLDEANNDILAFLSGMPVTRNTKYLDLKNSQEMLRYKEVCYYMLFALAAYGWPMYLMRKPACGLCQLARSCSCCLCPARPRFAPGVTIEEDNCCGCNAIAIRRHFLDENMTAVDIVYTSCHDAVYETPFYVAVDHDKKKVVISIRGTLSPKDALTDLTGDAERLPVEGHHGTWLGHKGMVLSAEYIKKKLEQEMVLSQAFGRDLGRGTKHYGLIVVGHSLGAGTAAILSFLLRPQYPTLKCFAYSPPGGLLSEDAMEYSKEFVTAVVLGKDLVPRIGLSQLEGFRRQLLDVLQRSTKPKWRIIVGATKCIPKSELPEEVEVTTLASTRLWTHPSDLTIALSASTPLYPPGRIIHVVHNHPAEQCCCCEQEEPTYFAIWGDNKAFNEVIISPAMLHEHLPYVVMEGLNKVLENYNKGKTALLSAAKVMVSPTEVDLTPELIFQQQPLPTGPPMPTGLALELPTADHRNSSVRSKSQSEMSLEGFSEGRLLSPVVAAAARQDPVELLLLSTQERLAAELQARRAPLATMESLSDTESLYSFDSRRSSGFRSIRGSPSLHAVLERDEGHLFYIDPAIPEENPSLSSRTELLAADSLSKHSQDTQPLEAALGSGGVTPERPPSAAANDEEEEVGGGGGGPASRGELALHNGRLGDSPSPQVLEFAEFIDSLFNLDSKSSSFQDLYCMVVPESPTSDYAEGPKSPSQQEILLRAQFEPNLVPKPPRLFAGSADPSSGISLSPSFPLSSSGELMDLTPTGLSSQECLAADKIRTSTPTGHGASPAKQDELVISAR
Briefly: Inhibition of recombinant DAGLalpha expressed in HEK293 cells assessed as hydrolysis of 1-stearoyl-2-arachidonoyl-glycerol to 2-AG at 10 uM after 30 mins by LC-MS method. It counts as cell-based.

Experiment [11] concerns Mus musculus. Briefly: Inhibition of JZL184 induced immobility in C57B1/6J mouse at 16 mg/kg, ip. The format is functional, organism-based. The arrangement: dose 16 mg/kg.

As for `O=C(Oc1ccc([N+](=O)[O-])cc1)N1CCC(C(O)(c2ccc3c(c2)OCO3)c2ccc3c(c2)OCO3)CC1`, the inhibition entry (in the experiment with Mus musculus [1]; in experiment [2]; with Mus musculus [3]; in [10]) was “inactive” each time. The outcome (in the experiment on Mus musculus [4]; in experiment [8]; in the experiment with Mus musculus [9]) was inactive. The Activity in the experiment with Mus musculus [5] was determined as 35%. For the same compound, the inhibition result with Mus musculus [6] and in the experiment on Mus musculus [11] was “Active” throughout. The result with Mus musculus [7] was Active.
